Compound activity deposited in PubChem by several laboratories.
Most compounds without a hit are left out; they make up all but 3.1% or so of the library.
MEKK2 mut-MEK5 – signal of MEK5 binding to mutant human MEKK2 PB1 domain; bead flow cytometry, Alexa488-MEK5 binding to MEKK2 mutant; percent response, % at 10 µM; actives 0.35% (n = 290,000); AID 1530; in the data active = percent response above about 24%, passing the limit was not always enough
PREPL inh – inhibits the human prolyl oligopeptidase-like enzyme; recombinant PREPL, fluorescence polarization activity-based probe; inhibition, % at 5.96 µM; Q4J6C6; actives 0.68% (n = 320,000); AID 2751;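 also: 0% = enzyme with DMSO and 100% = wells lacking enzyme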
Target sequence (Q4J6C6 whole entry, looked up): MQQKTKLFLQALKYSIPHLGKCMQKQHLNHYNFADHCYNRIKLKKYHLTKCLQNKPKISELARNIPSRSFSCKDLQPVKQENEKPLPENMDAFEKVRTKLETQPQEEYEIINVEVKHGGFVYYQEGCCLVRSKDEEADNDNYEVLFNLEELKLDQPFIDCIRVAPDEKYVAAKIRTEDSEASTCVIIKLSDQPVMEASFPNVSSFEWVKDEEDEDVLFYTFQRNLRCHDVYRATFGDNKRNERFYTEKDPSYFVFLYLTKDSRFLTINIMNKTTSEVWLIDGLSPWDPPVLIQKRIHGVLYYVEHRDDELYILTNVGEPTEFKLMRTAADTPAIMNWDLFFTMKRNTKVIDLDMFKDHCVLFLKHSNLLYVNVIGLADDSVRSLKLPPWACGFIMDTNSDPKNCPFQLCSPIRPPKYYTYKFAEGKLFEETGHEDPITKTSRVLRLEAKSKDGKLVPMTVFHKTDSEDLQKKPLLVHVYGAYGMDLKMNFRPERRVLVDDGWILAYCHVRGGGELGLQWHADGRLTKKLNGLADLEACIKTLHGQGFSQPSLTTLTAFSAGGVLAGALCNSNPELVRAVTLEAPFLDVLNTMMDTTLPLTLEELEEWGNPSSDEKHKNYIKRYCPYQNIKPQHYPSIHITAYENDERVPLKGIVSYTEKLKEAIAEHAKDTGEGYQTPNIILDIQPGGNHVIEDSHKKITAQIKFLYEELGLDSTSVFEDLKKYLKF
MEKK2wt PB1 HTS – raises or lowers MEK5 binding to wildtype human MEKK2 PB1 domain; Q9Y2U5; bead flow cytometry, Alexa488-MEK5 binding to MEKK2 WT; actives lie on both sides; binding response (% of control), % at 10 µM; actives 1.1% (n = 290,000); AID 1531; in the data active = binding response below about 67% or above about 130%
MEKK3 PB1 HTS – raises or lowers MEK5 binding to the human MEKK3 PB1 domain | Q99759 | bead-based flow cytometry, Alexa488-MEK5 binding to MEKK3; actives lie on both sides; 0 = blocked by unlabeled MEK5, 100 = vehicle | binding response (% of control), % at 10 µM | actives 1.4% (n = 290,000);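 active = binding response more than 3 SD above or below the average of its plate-row segment, actives on both sides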;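 also: Alexa488 bead fluorescence after subtracting the streptavidin-only scavenger bead signal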
Apaf-1 inh – human Apaf-1 inhibition | reconstituted apoptosome caspase-3 activity, DEVD-Rh110 fluorescence | inhibition, % at 20 µM | actives 0.71% (n = 330,000); active = inhibition of at least 40% at 20 µM;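 also: plate controls were DMSO wells for no effect and DEVD-CHO caspase inhibitor wells for full effect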
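System – cell-free apoptosome with Apaf-1, procaspase-3 and caspase-9 · Buffer or medium – pH 7.5 Hepes buffer with CHAPS, BSA, DTT · Also added – cytochrome c with DEVD-Rh110 · Times – 30 min compound preincubation, 50 min activation, room temperature · Technique – Rh110 fluorescence intensity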
UBC13 polyUb – human UBC13 polyubiquitination inhibition | P61088 | inhibition, % at 20 µM | actives 0.47% (n = 330,000) | UBC13 polyubiquitin chain formation, TR-FRET; in the data active = inhibition above about 45%, passing the limit was not always enough
PREPL confirm – confirmation of human PREPL enzyme inhibitors | shares compounds with PREPL inh | recombinant PREPL, fluorescence polarization activity probe | inhibition, % at 5.96 µM | actives 67% (n = 2,000) | AID 2803;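 also: 0% = protein with DMSO and 100% = wells lacking protein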
* marks the source's active call; other numbers are inactive results; . = no result given. Rule as the data show it, unless noted: active = inhibition above about 43%; inactive = the rest.

SMILES	MEKK2 mut-MEK5	PREPL inh	MEKK2wt PB1 HTS	MEKK3 PB1 HTS	Apaf-1 inh	UBC13 polyUb	PREPL confirm
CCO[C@H]1OC(C(=O)N2CCN(Cc3ccc4c(c3)OCO4)CC2)=C[C@@H](c2ccc3c(c2)OCO3)[C@@H]1CCCO	2	49*	103	103	9	8	43
Cc1c(Cl)c([N+](=O)[O-])nn1CCCC(=O)Nc1cccc(Cl)c1Cl	-1	47*	104	111	10	2	38
CCC/C(C#CCCN1C(=O)c2ccccc2C1=O)=C1/c2ccccc2C(=O)N1c1ccccc1	.	15	.	.	21	-3	.
COc1cc(NC(=O)CN2CCN(c3ccccc3F)CC2)c(C)cc1[N+](=O)[O-]	3	55*	111	98	0	-10	69*
O=C(COC(=O)/C=C/c1ccco1)NCc1ccc2c(c1)OCO2	5	-2	105	105	2	-10	.
COc1ccccc1NC(=O)CN1CCC(C(=O)c2ccc(F)cc2)CC1	-1	15	92	96	17	45	.
COc1cc(C(=O)OCc2csc(CC(=O)Nc3ccccc3C)n2)ccc1OCC(C)C	.	.	.	.	21	1	.
Cc1ccn2c(Nc3ccc4c(c3)OCO4)c(-c3ccccn3)nc2c1	-2	77*	103	101	17	0	67*
CCN(C[C@H]1N[C@@](C)(C(=O)OC)[C@H]2C(=O)N(C)C(=O)[C@@H]12)C(=O)c1ccc(C(C)(C)C)cc1	.	14	.	.	0	5	.
COc1ccc(S(=O)(=O)N2CCCCCC2)cc1C(=O)N1CCN(c2ccccc2O)CC1	.	18	.	.	6	-4	.
O=C1N[C@@H](c2ccccc2)COC(=O)[C@H](Cc2ccc(F)cc2)CC/C=C/C[C@@H]1CC(=O)N(CCO)Cc1ccccc1	.	57*	.	.	29	7	46*
C[C@]12c3[nH]c4ccccc4c3CCN1C(=O)C(CC(=O)NCCCn1ccnc1)C[C@@H]2C(=O)N1CCCCC1 (some centres undefined)	.	17	.	.	4	-5	.
COC(=O)c1c(NC(=S)NNC(=O)c2ccc(Cl)s2)sc(C(=O)N(C)C)c1C	8	0	108	105	24	-3	.
O=c1c2ccc([N+](=O)[O-])cc2ncn1CCOc1ccccc1	5	44*	108	110	1	0	33
CN1CCN(CCCNC(=O)CCN2C(=O)COc3ccccc32)CC1	1	1	100	101	-4	10	.
COc1ccc(NC(=O)CSc2nc3nc(C)cc(C)c3c(=O)[nH]2)cc1	-9	45*	95	99	7	1	1
O=C(C[n+]1ccc(Cc2ccccc2)cc1)Nc1ccc([N+](=O)[O-])cc1Cl	9	56*	116	117	3	13	29
C=CCc1cccc2cc(C(=O)NNC(=O)CC#N)c(=O)oc12	4	16	101	100	0	-4	.
NC(=O)Cn1c(=O)n(CCCC(=O)NC2CCN(Cc3ccccc3)CC2)c(=O)c2ccccc21	-8	7	90	84	3	33	.
Cc1cc2ccccc2c(=O)[nH]1	9	1	113	109	-18	4	.
COc1ccc2cc1Oc1ccc(cc1)C[C@H]1c3cc(c(OC)cc3CCN1C)Oc1c(OC)c(OC)cc3c1[C@H](C2)N(C)CC3	14	61*	117	116	32	27	60*
COc1cc(NCCCC(C)N)c2ncccc2c1 (centres undefined)	6	.	102	98	.	.	.
O=C(N/N=C1\CCCc2c1[nH]c1ccc(Cl)cc21)c1ccncc1	.	45*	.	.	25	-12	55*
C/C(=N\NC(=O)COc1ccc(C(C)(C)C)cc1)c1ccc2c(c1)OCCO2	21	12	113	110	4	0	.
Cc1ccc(OCC(=O)Nc2ccc(N3CCOCC3)cc2)cc1	-6	45*	91	91	-18	3	31
CC(C)c1ccc(NC(=O)CSc2n[nH]c(=O)n2Cc2ccco2)cc1	1	-27	104	104	3	-7	.
CC1=CC(C)(C)Nc2ccc(OC(=O)CCN3C(=O)c4ccccc4C3=O)cc21	-1	79*	95	94	18	5	78*
